Reference: ChEMBL document CHEMBL3272198, “Preparation and in vitro antifungal activities of some quinolizidine derived hemiaminals and beta-tert-amino sulfides” (1976)
The source made the active and inactive calls. The rule behind the calls is not given here.

Key:
Blastomyces dermatitidis [1] = assay: Antifungal activity against Blastomyces dermatitidis Gilchrist & Stokes isolate 1107 at 10 ug/ml after 2 weeks (reference value: 35 mm); assay type: functional; conditions: Gilchrist & Stokes isolate 1107, 336 h, read-out: DIZ
How it was run: (§1)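 Mycelial phase grown on Sabouraud dextrose agar at 25°C. Agar pH was set to 6 before the test solution was added and was 5.0-5.5 after. Test solutions contained HOAc and Me2SO, and solvent and blank controls were included. Each quadrant was center-inoculated with a 2 × 2 mm piece of a 2-week-old mycelial culture. Colony diameter was measured weekly for 3 weeks and reported as total increments (mm). Duplicates were run.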

Blastomyces dermatitidis [2] = assay: Antifungal activity against Blastomyces dermatitidis Gilchrist & Stokes isolate 1107 at 80 ug/ml after 3 weeks (reference value: 40 mm); assay type: functional; conditions: Gilchrist & Stokes isolate 1107, 504 h, read-out: DIZ; how it was run: as §1
Blastomyces dermatitidis [3] = assay: Antifungal activity against Blastomyces dermatitidis Gilchrist & Stokes isolate 1107 at 60 ug/ml after 3 weeks (reference value: 40 mm); assay type: functional; conditions: Gilchrist & Stokes isolate 1107, 504 h, read-out: DIZ; how it was run: as §1
Blastomyces dermatitidis [4] = assay: Antifungal activity against Blastomyces dermatitidis Gilchrist & Stokes isolate 1107 at 20 ug/ml after 3 weeks (reference value: 40 mm); assay type: functional; conditions: Gilchrist & Stokes isolate 1107, 504 h, read-out: DIZ
Histoplasma capsulatum [5] = assay: Antifungal activity against Histoplasma capsulatum Darling isolate 1106 at 10 ug/ml after 1 week (reference value: 14 mm); assay type: functional; conditions: Darling isolate 1106, 168 h, read-out: DIZ
Histoplasma capsulatum [6] = assay: Antifungal activity against Histoplasma capsulatum Darling isolate 1106 at 60 ug/ml after 2 weeks (reference value: 25 mm); assay type: functional
Histoplasma capsulatum [7] = assay: Antifungal activity against Histoplasma capsulatum Darling isolate 1106 at 40 ug/ml after 2 weeks (reference value: 25 mm); assay type: functional
Histoplasma capsulatum [8] = assay: Antifungal activity against Histoplasma capsulatum Darling isolate 1106 at 20 ug/ml after 2 weeks (reference value: 25 mm); assay type: functional; conditions: Darling isolate 1106, 336 h, read-out: DIZ
Histoplasma capsulatum [9] = assay: Antifungal activity against Histoplasma capsulatum Darling isolate 1106 at 100 ug/ml after 3 weeks (reference value: 31 mm); assay type: functional
Histoplasma capsulatum [10] = assay: Antifungal activity against Histoplasma capsulatum Darling isolate 1106 at 40 ug/ml after 3 weeks (reference value: 31 mm); assay type: functional; conditions: Darling isolate 1106, 504 h, read-out: DIZ
Histoplasma capsulatum [11] = assay: Antifungal activity against Histoplasma capsulatum Darling isolate 1106 at 20 ug/ml after 3 weeks (reference value: 31 mm); assay type: functional; conditions: Darling isolate 1106, 504 h, read-out: DIZ
Blastomyces dermatitidis [12] = assay: Antifungal activity against Blastomyces dermatitidis Gilchrist & Stokes isolate 1099 at 20 ug/ml after 1 week (reference value: 14 mm); assay type: functional; how it was run: as §1
Blastomyces dermatitidis [13] = assay: Antifungal activity against Blastomyces dermatitidis Gilchrist & Stokes isolate 1099 at 10 ug/ml after 1 week (reference value: 14 mm); assay type: functional; how it was run: as §1
Blastomyces dermatitidis [14] = assay: Antifungal activity against Blastomyces dermatitidis Gilchrist & Stokes isolate 1099 at 100 ug/ml after 2 weeks (reference value: 27 mm); assay type: functional
Blastomyces dermatitidis [15] = assay: Antifungal activity against Blastomyces dermatitidis Gilchrist & Stokes isolate 1099 at 60 ug/ml after 2 weeks (reference value: 27 mm); assay type: functional; how it was run: as §1
Blastomyces dermatitidis [16] = assay: Antifungal activity against Blastomyces dermatitidis Gilchrist & Stokes isolate 1099 at 20 ug/ml after 2 weeks (reference value: 27 mm); assay type: functional; conditions: Gilchrist & Stokes isolate 1099, 336 h, read-out: DIZ
Blastomyces dermatitidis [17] = assay: Antifungal activity against Blastomyces dermatitidis Gilchrist & Stokes isolate 1099 at 10 ug/ml after 2 weeks (reference value: 27 mm); assay type: functional; conditions: Gilchrist & Stokes isolate 1099, 336 h, read-out: DIZ; how it was run: as §1
Blastomyces dermatitidis [18] = assay: Antifungal activity against Blastomyces dermatitidis Gilchrist & Stokes isolate 1099 at 20 ug/ml after 3 weeks (reference value: 34 mm); assay type: functional; conditions: Gilchrist & Stokes isolate 1099, 504 h, read-out: DIZ
Blastomyces dermatitidis [19] = assay: Antifungal activity against Blastomyces dermatitidis Gilchrist & Stokes isolate 1107 at 100 ug/ml after 1 week (reference value: 20 mm); assay type: functional
Blastomyces dermatitidis [20] = assay: Antifungal activity against Blastomyces dermatitidis Gilchrist & Stokes isolate 1107 at 60 ug/ml after 1 week (reference value: 20 mm); assay type: functional
Blastomyces dermatitidis [21] = assay: Antifungal activity against Blastomyces dermatitidis Gilchrist & Stokes isolate 1107 at 40 ug/ml after 1 week (reference value: 20 mm); assay type: functional
Blastomyces dermatitidis [22] = assay: Antifungal activity against Blastomyces dermatitidis Gilchrist & Stokes isolate 1107 at 20 ug/ml after 1 week (reference value: 20 mm); assay type: functional; how it was run: as §1
Blastomyces dermatitidis [23] = assay: Antifungal activity against Blastomyces dermatitidis Gilchrist & Stokes isolate 1107 at 100 ug/ml after 2 weeks (reference value: 35 mm); assay type: functional; how it was run: as §1
Blastomyces dermatitidis [24] = assay: Antifungal activity against Blastomyces dermatitidis Gilchrist & Stokes isolate 1107 at 80 ug/ml after 2 weeks (reference value: 35 mm); assay type: functional; conditions: Gilchrist & Stokes isolate 1107, 336 h, read-out: DIZ; how it was run: as §1
Blastomyces dermatitidis [25] = assay: Antifungal activity against Blastomyces dermatitidis Gilchrist & Stokes isolate 1107 at 60 ug/ml after 2 weeks (reference value: 35 mm); assay type: functional; conditions: Gilchrist & Stokes isolate 1107, 336 h, read-out: DIZ; how it was run: as §1
Blastomyces dermatitidis [26] = assay: Antifungal activity against Blastomyces dermatitidis Gilchrist & Stokes isolate 1107 at 40 ug/ml after 2 weeks (reference value: 35 mm); assay type: functional; conditions: Gilchrist & Stokes isolate 1107, 336 h, read-out: DIZ; how it was run: as §1
Blastomyces dermatitidis [27] = assay: Antifungal activity against Blastomyces dermatitidis Gilchrist & Stokes isolate 1107 at 20 ug/ml after 2 weeks (reference value: 35 mm); assay type: functional; conditions: Gilchrist & Stokes isolate 1107, 336 h, read-out: DIZ
Histoplasma capsulatum [28] = assay: Antifungal activity against Histoplasma capsulatum Darling isolate 1098 at 80 ug/ml after 1 week (reference value: 12 mm); assay type: functional
Histoplasma capsulatum [29] = assay: Antifungal activity against Histoplasma capsulatum Darling isolate 1098 at 40 ug/ml after 1 week (reference value: 12 mm); assay type: functional; conditions: Darling isolate 1098, 168 h, read-out: DIZ
Histoplasma capsulatum [30] = assay: Antifungal activity against Histoplasma capsulatum Darling isolate 1098 at 20 ug/ml after 1 week (reference value: 12 mm); assay type: functional; conditions: Darling isolate 1098, 168 h, read-out: DIZ
Histoplasma capsulatum [31] = assay: Antifungal activity against Histoplasma capsulatum Darling isolate 1098 at 60 ug/ml after 3 weeks (reference value: 28 mm); assay type: functional; conditions: Darling isolate 1098, 504 h, read-out: DIZ
Histoplasma capsulatum [32] = assay: Antifungal activity against Histoplasma capsulatum Darling isolate 1098 at 20 ug/ml after 3 weeks (reference value: 28 mm); assay type: functional; conditions: Darling isolate 1098, 504 h, read-out: DIZ
Blastomyces dermatitidis [33] = assay: Antifungal activity against Blastomyces dermatitidis Gilchrist & Stokes isolate 1107 at 1 ug/ml after 3 weeks (reference value: 40 mm); assay type: functional; conditions: Gilchrist & Stokes isolate 1107, 504 h, read-out: DIZ; how it was run: as §1
Histoplasma capsulatum [34] = assay: Antifungal activity against Histoplasma capsulatum Darling isolate 1106 at 1 ug/ml after 1 week (reference value: 14 mm); assay type: functional; conditions: Darling isolate 1106, 168 h, read-out: DIZ
Histoplasma capsulatum [35] = assay: Antifungal activity against Histoplasma capsulatum Darling isolate 1106 at 1 ug/ml after 2 weeks (reference value: 25 mm); assay type: functional; conditions: Darling isolate 1106, 336 h, read-out: DIZ
Blastomyces dermatitidis [36] = assay: Antifungal activity against Blastomyces dermatitidis Gilchrist & Stokes isolate 1099 at 1 ug/ml after 1 week (reference value: 14 mm); assay type: functional; conditions: Gilchrist & Stokes isolate 1099, 168 h, read-out: DIZ; how it was run: as §1
Blastomyces dermatitidis [37] = assay: Antifungal activity against Blastomyces dermatitidis Gilchrist & Stokes isolate 1099 at 1 ug/ml after 3 weeks (reference value: 34 mm); assay type: functional; conditions: Gilchrist & Stokes isolate 1099, 504 h, read-out: DIZ; how it was run: as §1
Blastomyces dermatitidis [38] = assay: Antifungal activity against Blastomyces dermatitidis Gilchrist & Stokes isolate 1107 at 1 ug/ml after 1 week (reference value: 20 mm); assay type: functional, organism-based; how it was run: as §1
Histoplasma capsulatum [39] = assay: Antifungal activity against Histoplasma capsulatum Darling isolate 1098 at 1 ug/ml after 1 week (reference value: 12 mm); assay type: functional; conditions: Darling isolate 1098, 168 h, read-out: DIZ
[40] = Gilchrist & Stokes isolate 1099, 168 h, read-out: DIZ
[41] = Darling isolate 1106, 336 h, read-out: DIZ

Row | SMILES | zone of inhibition at 10 µg/mL (Blastomyces dermatitidis [1]) | zone of inhibition at 80 µg/mL (Blastomyces dermatitidis [2]) | zone of inhibition at 60 µg/mL (Blastomyces dermatitidis [3]) | zone of inhibition at 10 µg/mL (Histoplasma capsulatum [5]) | zone of inhibition at 20 µg/mL (Histoplasma capsulatum [8]) | zone of inhibition at 40 µg/mL (Histoplasma capsulatum [10]) | Activity (Blastomyces dermatitidis [14]) | zone of inhibition at 10 µg/mL (Blastomyces dermatitidis [17]) | Activity (Blastomyces dermatitidis [19]) | Activity (Blastomyces dermatitidis [20]) | Activity (Blastomyces dermatitidis [21]) | zone of inhibition at 80 µg/mL (Blastomyces dermatitidis [24]) | zone of inhibition at 60 µg/mL (Blastomyces dermatitidis [25]) | zone of inhibition at 40 µg/mL (Blastomyces dermatitidis [26]) | zone of inhibition at 40 µg/mL (Histoplasma capsulatum [29]) | zone of inhibition at 20 µg/mL (Histoplasma capsulatum [30]) | zone of inhibition at 60 µg/mL (Histoplasma capsulatum [31]) | further results
1 | C[C@@H]1CC[C@@H](c2ccoc2)N2C(O)[C@@](C)(Sc3ccccc3)CC[C@@H]12 (stereo not given in full) | 26 mm | 7 mm | 14 mm | 9 mm | 11 mm | 5 mm | Active | 20 mm | Active | Active | inactive | 3 mm | 10 mm | 15 mm | 6 mm | 8 mm | 8 mm | zone of inhibition at 20 µg/mL (Blastomyces dermatitidis [4]): 22 mm; Activity (Histoplasma capsulatum [6]): Active; Activity (Histoplasma capsulatum [7]): inactive; Activity (Histoplasma capsulatum [9]): Active; zone of inhibition at 20 µg/mL (Histoplasma capsulatum [11]): 15 mm; zone of inhibition at 20 µg/mL (Blastomyces dermatitidis [12]; [40]): 7 mm; zone of inhibition at 10 µg/mL (Blastomyces dermatitidis [13]; [40]): 12 mm; zone of inhibition at 60 µg/mL (Blastomyces dermatitidis [15]; Gilchrist & Stokes isolate 1099, 336 h, read-out: DIZ): 6 mm; zone of inhibition at 20 µg/mL (Blastomyces dermatitidis [16]): 14 mm; zone of inhibition at 20 µg/mL (Blastomyces dermatitidis [18]): 18 mm; zone of inhibition at 20 µg/mL (Blastomyces dermatitidis [22]; Gilchrist & Stokes isolate 1107, 168 h, read-out: DIZ): 7 mm; Activity (Blastomyces dermatitidis [23]): Active; zone of inhibition at 20 µg/mL (Blastomyces dermatitidis [27]): 18 mm; Activity (Histoplasma capsulatum [28]): Active; zone of inhibition at 20 µg/mL (Histoplasma capsulatum [32]): 18 mm
2 | C[C@@H]1[C@H](O)[C@@H](C)/C=C/C=C/C=C/C=C/C=C/C=C/C=C/[C@H](O[C@@H]2O[C@H](C)[C@@H](O)[C@H](N)[C@@H]2O)C[C@@H]2O[C@](O)(C[C@@H](O)C[C@@H](O)[C@H](O)CC[C@@H](O)C[C@@H](O)CC(=O)O[C@H]1C)C[C@H](O)[C@H]2C(=O)O [AMPHOTERICIN B] | 9 mm | 15 mm | 14 mm | 7 mm | 7 mm | 13 mm | Active | 6 mm | Active | inactive | inactive | 10 mm | 10 mm | 14 mm | 5 mm | 8 mm | 13 mm | zone of inhibition at 1 µg/mL (Blastomyces dermatitidis [33]): 32 mm; zone of inhibition at 1 µg/mL (Histoplasma capsulatum [34]): 9 mm; zone of inhibition at 60 µg/mL (Histoplasma capsulatum [6]; [41]): 9 mm; zone of inhibition at 40 µg/mL (Histoplasma capsulatum [7]; [41]): 9 mm; zone of inhibition at 1 µg/mL (Histoplasma capsulatum [35]): 18 mm; zone of inhibition at 100 µg/mL (Histoplasma capsulatum [9]; Darling isolate 1106, 504 h, read-out: DIZ): 10 mm; Activity (Blastomyces dermatitidis [12]): Active; Activity (Blastomyces dermatitidis [13]): Active; zone of inhibition at 1 µg/mL (Blastomyces dermatitidis [36]): 7 mm; Activity (Blastomyces dermatitidis [15]): Active; zone of inhibition at 1 µg/mL (Blastomyces dermatitidis [37]): 19 mm; Activity (Blastomyces dermatitidis [22]): inactive; Activity (Blastomyces dermatitidis [38]): inactive; zone of inhibition at 100 µg/mL (Blastomyces dermatitidis [23]; Gilchrist & Stokes isolate 1107, 336 h, read-out: DIZ): 6 mm; zone of inhibition at 80 µg/mL (Histoplasma capsulatum [28]; Darling isolate 1098, 168 h, read-out: DIZ): 4 mm; zone of inhibition at 1 µg/mL (Histoplasma capsulatum [39]): 9 mm
